The source made the active and inactive calls. No cut-off for these calls is given here.
Key:
[1] = target: T1, Glucose-dependent insulinotropic receptor (Homo sapiens, UniProt Q8TDV5); assay: Agonist activity at human GPR119 expressed in HEK293 cells co-expressing Flp-In-T-Rex assessed as cAMP accumulation after 60 mins; format: functional, cell-based
T1 sequence (Q8TDV5 whole entry): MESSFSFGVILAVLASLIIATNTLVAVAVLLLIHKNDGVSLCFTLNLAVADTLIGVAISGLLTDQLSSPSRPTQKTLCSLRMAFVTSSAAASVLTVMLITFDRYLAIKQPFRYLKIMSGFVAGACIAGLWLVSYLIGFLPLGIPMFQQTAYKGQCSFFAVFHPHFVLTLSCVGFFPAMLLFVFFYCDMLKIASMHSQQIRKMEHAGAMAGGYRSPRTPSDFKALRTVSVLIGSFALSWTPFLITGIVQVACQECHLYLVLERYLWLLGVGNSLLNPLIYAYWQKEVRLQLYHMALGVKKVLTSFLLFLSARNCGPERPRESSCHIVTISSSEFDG
Method in brief: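 Tetracycline-inducible human GPR119 cell line, plated at 7.5 × 10⁵ cells/well 24 h before assay in DMEM with 10% FBS and 1 ng/ml tetracycline. Medium was then swapped for PBS assay buffer containing 25 mM HEPES (pH 7.4), 12 mM glucose, 0.01% FAF-BSA and 0.1 mM IBMX. Cells were exposed to compound for 60 min, then lysed. cAMP was read by enzyme fragment complementation fluorescence; EC50 and Emax reported.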

[2] = target: T2, Glucose-dependent insulinotropic receptor (Homo sapiens) (UniProt Q8TDV5); assay: Intrinsic activity at human GPR119 expressed in HEK293 cells co-expressing Flp-In-T-Rex assessed as cAMP accumulation after 60 mins relative to propan-2-yl 4-({6-[(2-fluoro-4-methanesulfonylphenyl)amino]pyrimidin-4-yl}oxy)piperidine-1-carboxylate; format: functional, cell-based
T2 sequence (whole entry): T1 sequence (Q8TDV5 whole entry)
Method in brief: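 Tetracycline-inducible human GPR119 cells plated 7.5 × 10⁵/well 24 h ahead in growth medium (DMEM, 10% FBS) with 1 ng/ml tetracycline. Compound exposure 60 min, then lysis; cAMP read by enzyme fragment complementation fluorescence. EC₅₀ and Emax derived.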

[3] = target: Glucose-dependent insulinotropic receptor (Homo sapiens) (UniProt Q8TDV5); assay: Agonist activity at human GPR119 expressed in HEK293 cells co-expressing Flp-In-T-Rex assessed as cAMP accumulation after 60 mins
[4] = Metabolic stability in human liver microsomes assessed as compound remaining after 10 mins; format: ADME; conditions: read-out: Stability
[5] = Metabolic stability in mouse liver microsomes assessed as compound remaining after 10 mins; format: ADME; conditions: read-out: Stability
[6] = Aqueous solubility of the compound at pH 6.5; format: physicochemical
[7] = Permeability of the compound by PAMPA; format: physicochemical
[8] = target: T3, Nuclear receptor subfamily 1 group I member 2 (Homo sapiens, UniProt O75469); assay: Transactivation of PXR (unknown origin)
T3 sequence (O75469 whole entry): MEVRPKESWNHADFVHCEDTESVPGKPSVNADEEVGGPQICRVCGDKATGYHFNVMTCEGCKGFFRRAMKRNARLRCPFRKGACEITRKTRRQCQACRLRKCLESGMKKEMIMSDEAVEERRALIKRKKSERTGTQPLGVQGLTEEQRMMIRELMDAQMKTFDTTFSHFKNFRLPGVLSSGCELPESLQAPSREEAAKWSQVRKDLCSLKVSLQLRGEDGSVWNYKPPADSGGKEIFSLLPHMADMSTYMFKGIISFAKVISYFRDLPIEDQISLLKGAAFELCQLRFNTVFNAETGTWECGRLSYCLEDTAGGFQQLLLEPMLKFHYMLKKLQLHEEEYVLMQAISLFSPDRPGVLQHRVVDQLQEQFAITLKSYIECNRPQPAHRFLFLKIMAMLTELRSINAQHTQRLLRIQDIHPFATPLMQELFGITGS

[9] = Inhibition of CYP450 (unknown origin); format: ADME; conditions: human

**Q.** For `CCCS(=O)(=O)N1CC=C(c2ccc3c(c2)CC(C2CCN(S(=O)(=O)CCC)CC2)O3)CC1` (racemic), which EC50 [1] is on record?
**A.** 1000 nM

**Q.** What about the Emax [2] of the same compound?
**A.** 43%

**Q.** What about the Activity [3] of the same compound?
**A.** Active

**Q.** For `CCCS(=O)(=O)N1CC=C(c2ccc3c(c2)CC(C2CCN(c4ncc(Cl)cn4)CC2)O3)CC1` (racemic), which EC50 [1] is on record?
**A.** 78 nM

**Q.** What about the Emax [2] of the same compound?
**A.** 88%

**Q.** And the remaining at 10 min [4]?
**A.** 48%

**Q.** And the remaining at 10 min [5]?
**A.** 45%

**Q.** And the Activity [3]?
**A.** Active

**Q.** With `CCCS(=O)(=O)N1CC=C(c2ccc3c(c2)CC(C2CCN(C(=O)OC4CCCCC4)CC2)O3)CC1` (racemic) as the compound, how does the EC50 [1] read?
**A.** 51 nM

**Q.** What about the Emax [2] of the same compound?
**A.** 56%

**Q.** What about the Activity [3] of the same compound?
**A.** Active

**Q.** What does the source list for `CCCc1cnc(N2CCC(C3Cc4cc(C5=CCN(S(=O)(=O)CCC)CC5)ccc4O3)CC2)nc1` (racemic)?
**A.** EC50 [1]: 82 nM; Emax [2]: 107%; remaining at 10 min [4]: 71%; remaining at 10 min [5]: 58%; Activity [3]: Active

**Q.** With `CCCS(=O)(=O)N1CC=C(c2ccc3c(c2)CC(C2CCN(Cc4ccccc4)CC2)O3)CC1` (racemic) as the compound, how does the EC50 [1] read?
**A.** 521 nM

**Q.** What about the Emax [2] of the same compound?
**A.** 88%

**Q.** What about the Activity [3] of the same compound?
**A.** Active

**Q.** What does the source list for `CCCS(=O)(=O)N1CC=C(c2ccc3c(c2)CC(C2CCN(c4ncc(C5CC5)cn4)CC2)O3)CC1` (racemic)?
**A.** EC50 [1]: 67 nM; Emax [2]: 85%; remaining at 10 min [4]: 58%; remaining at 10 min [5]: 3%; Activity [3]: Active

**Q.** With `CCCS(=O)(=O)N1CC=C(c2ccc3c(c2)CC(C2CCN(c4ccc(C(F)(F)F)cn4)CC2)O3)CC1` (racemic) as the compound, how does the EC50 [1] read?
**A.** 34 nM

**Q.** What about the Emax [2] of the same compound?
**A.** 99%

**Q.** And the remaining at 10 min [4]?
**A.** 47%

**Q.** What about the remaining at 10 min [5] of the same compound?
**A.** 46%

**Q.** And the Activity [3]?
**A.** Active

**Q.** With `CCCc1cnc(N2CCC(C3(C)Cc4cc(C5=CCN(S(=O)(=O)CCC)CC5)ccc4O3)CC2)nc1` (racemic) as the compound, how does the EC50 [1] read?
**A.** 70 nM

**Q.** What about the Emax [2] of the same compound?
**A.** 48%

**Q.** And the remaining at 10 min [4]?
**A.** 68%

**Q.** What about the remaining at 10 min [5] of the same compound?
**A.** 52%

**Q.** What does the source list for `CCCc1cnc(N2CCC(C3Cc4cc(N5CCN(S(=O)(=O)CCC)CC5)ccc4O3)CC2)nc1` (racemic)?
**A.** EC50 [1]: 544 nM; Emax [2]: 74%; remaining at 10 min [4]: 82%; remaining at 10 min [5]: 44%

**Q.** What does the source list for `CCCc1cnc(N2CCC(C3Cc4cc(C5CCN(S(=O)(=O)CCC)CC5)ccc4O3)CC2)nc1` (racemic)?
**A.** EC50 [1]: 386 nM; Emax [2]: 43%; remaining at 10 min [4]: 70%; remaining at 10 min [5]: 52%

**Q.** For `CCCc1cnc(N2CCC(C3Cc4c(ccc(C5=CCN(S(=O)(=O)CCC)CC5)c4F)O3)CC2)nc1` (racemic), which EC50 [1] is on record?
**A.** 5 nM

**Q.** And the Emax [2]?
**A.** 123%

**Q.** What about the remaining at 10 min [4] of the same compound?
**A.** 87%

**Q.** What about the remaining at 10 min [5] of the same compound?
**A.** 78%

**Q.** And the solubility ([6]; aqueous, read-out: solubility)?
**A.** < 1 µg/mL

**Q.** What about the permeability [7] of the same compound?
**A.** permeable

**Q.** And the Activity [8]?
**A.** Not Active

**Q.** What about the “inhibition (INH)” value [9] of the same compound?
**A.** Not Active

**Q.** With `CCCc1cnc(N2CCC(C3Cc4cc(C5=CCN(S(=O)(=O)CCCCO)CC5)cc(F)c4O3)CC2)nc1` (racemic) as the compound, how does the EC50 [1] read?
**A.** 60 nM

**Q.** What about the Emax [2] of the same compound?
**A.** 98%

**Q.** What about the remaining at 10 min [4] of the same compound?
**A.** 73%

**Q.** What about the remaining at 10 min [5] of the same compound?
**A.** 59%

**Q.** Which EC50 [1] does the source give for `CCCc1cnc(N2CCC(C3Cc4c(F)c(C5=CCN(S(=O)(=O)CCCO)CC5)cc(F)c4O3)CC2)nc1` (racemic) here?
**A.** 16 nM

**Q.** And the Emax [2]?
**A.** 86%

**Q.** And the remaining at 10 min [4]?
**A.** 89%

**Q.** What about the remaining at 10 min [5] of the same compound?
**A.** 82%

**Q.** With `CCCc1cnc(N2CCC(C3Cc4cc(C5=CCN(S(=O)(=O)CCC)CC5)cc(F)c4O3)CC2)nc1` (racemic) as the compound, how does the EC50 [1] read?
**A.** 62 nM

**Q.** And the Emax [2]?
**A.** 93%

**Q.** And the remaining at 10 min [4]?
**A.** 97%

**Q.** What about the remaining at 10 min [5] of the same compound?
**A.** 74%

**Q.** Which EC50 [1] does the source give for `CCCc1cnc(N2CCC(C3Cc4c(F)c(C5=CCN(S(=O)(=O)CCC)CC5)cc(F)c4O3)CC2)nc1` (racemic) here?
**A.** 2 nM

**Q.** What about the Emax [2] of the same compound?
**A.** 119%

**Q.** What about the remaining at 10 min [4] of the same compound?
**A.** 78%

**Q.** And the remaining at 10 min [5]?
**A.** 80%

**Q.** And the solubility ([6]; aqueous, read-out: solubility)?
**A.** < 1 µg/mL

**Q.** And the permeability [7]?
**A.** permeable

**Q.** And the Activity [8]?
**A.** Not Active

**Q.** What about the “inhibition (INH)” value [9] of the same compound?
**A.** Not Active

**Q.** With `CCCc1cnc(N2CCC(C3Cc4cc(C5=CCN(S(=O)(=O)CCCO)CC5)cc(F)c4O3)CC2)nc1` (racemic) as the compound, how does the EC50 [1] read?
**A.** 122 nM

**Q.** And the Emax [2]?
**A.** 92%

**Q.** And the remaining at 10 min [4]?
**A.** 100%

**Q.** And the remaining at 10 min [5]?
**A.** 60%

**Q.** With `CCCS(=O)(=O)N1CC=C(c2ccc3c(c2)CC(C2CCN(C(=O)OC(C)C)CC2)O3)CC1` (racemic) as the compound, how does the EC50 [1] read?
**A.** 103 nM

**Q.** What about the Emax [2] of the same compound?
**A.** 61%

**Q.** What about the remaining at 10 min [4] of the same compound?
**A.** 10%

**Q.** What about the remaining at 10 min [5] of the same compound?
**A.** 12%

**Q.** What about the Activity [3] of the same compound?
**A.** Active

**Q.** With `CCCc1cnc(N2CCC(C3Cc4c(F)c(C5=CCN(S(=O)(=O)CCC(C)(C)O)CC5)cc(F)c4O3)CC2)nc1` (racemic) as the compound, how does the EC50 [1] read?
**A.** 101 nM

**Q.** And the Emax [2]?
**A.** 82%

**Q.** And the remaining at 10 min [4]?
**A.** 55%

**Q.** What about the remaining at 10 min [5] of the same compound?
**A.** 61%

**Q.** With `CCCc1cnc(N2CCC(C3(C)Cc4cc(C5=CCN(S(=O)(=O)CCCO)CC5)ccc4O3)CC2)nc1` (racemic) as the compound, how does the EC50 [1] read?
**A.** 78 nM

**Q.** And the Emax [2]?
**A.** 78%

**Q.** What about the remaining at 10 min [4] of the same compound?
**A.** 72%

**Q.** And the remaining at 10 min [5]?
**A.** 42%

**Q.** Which results are given for `CCCc1cnc(N2CCC(C3(C)Cc4cc(C5=CCN(S(=O)(=O)CCCCO)CC5)ccc4O3)CC2)nc1` (racemic)?
**A.** EC50 [1]: 28 nM; Emax [2]: 67%; remaining at 10 min [4]: 67%; remaining at 10 min [5]: 70%

**Q.** What does the source list for `CCCS(=O)(=O)N1CC=C(c2ccc3c(c2)CC(C2CCN(c4ncc(C(F)(F)F)cn4)CC2)O3)CC1` (racemic)?
**A.** EC50 [1]: 14 nM; Emax [2]: 118%; remaining at 10 min [4]: 58%; solubility ([6]; buffer): Insoluble; Activity [3]: Active

**Q.** Which EC50 [1] does the source give for `CCCc1cnc(N2CCC(C3Cc4cc(-c5ccc(S(C)(=O)=O)cc5F)ccc4O3)CC2)nc1` (racemic) here?
**A.** 541 nM

**Q.** What about the Emax [2] of the same compound?
**A.** 53%
